Assays:
Type in all cases: cell-based
[1] = Cytotoxicity against HEK293 cells expressing human AC1 at 30 uM preincubated for 30 mins followed by A23187 stimulation and measured after 1 hr by CellTiter-Glo luminescent cell viability assay relative to control; conditions: HEK293 cells expressing human AC1, read-out: Activity
In short: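 Cytotoxicity in HEK lines stably expressing AC1 or AC8: single 30 µM dose, 90 min incubation. Viability was read by luminescent ATP reporter as % of DMSO-treated (100%) and Triton-X-treated (0%) controls.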

Adenylate cyclase type 8 [2] = biological target: T1, Adenylate cyclase type 8 (Homo sapiens, UniProt P40145); experiment: Inhibition of human AC8 expressed in HEK293 cells assessed as decrease in A23187-stimulated cAMP accumulation at 30 uM preincubated for 30 mins followed by A23187 stimulation and measured after 1 hr by fluorescence assay relative to control
T1 sequence (P40145 whole entry): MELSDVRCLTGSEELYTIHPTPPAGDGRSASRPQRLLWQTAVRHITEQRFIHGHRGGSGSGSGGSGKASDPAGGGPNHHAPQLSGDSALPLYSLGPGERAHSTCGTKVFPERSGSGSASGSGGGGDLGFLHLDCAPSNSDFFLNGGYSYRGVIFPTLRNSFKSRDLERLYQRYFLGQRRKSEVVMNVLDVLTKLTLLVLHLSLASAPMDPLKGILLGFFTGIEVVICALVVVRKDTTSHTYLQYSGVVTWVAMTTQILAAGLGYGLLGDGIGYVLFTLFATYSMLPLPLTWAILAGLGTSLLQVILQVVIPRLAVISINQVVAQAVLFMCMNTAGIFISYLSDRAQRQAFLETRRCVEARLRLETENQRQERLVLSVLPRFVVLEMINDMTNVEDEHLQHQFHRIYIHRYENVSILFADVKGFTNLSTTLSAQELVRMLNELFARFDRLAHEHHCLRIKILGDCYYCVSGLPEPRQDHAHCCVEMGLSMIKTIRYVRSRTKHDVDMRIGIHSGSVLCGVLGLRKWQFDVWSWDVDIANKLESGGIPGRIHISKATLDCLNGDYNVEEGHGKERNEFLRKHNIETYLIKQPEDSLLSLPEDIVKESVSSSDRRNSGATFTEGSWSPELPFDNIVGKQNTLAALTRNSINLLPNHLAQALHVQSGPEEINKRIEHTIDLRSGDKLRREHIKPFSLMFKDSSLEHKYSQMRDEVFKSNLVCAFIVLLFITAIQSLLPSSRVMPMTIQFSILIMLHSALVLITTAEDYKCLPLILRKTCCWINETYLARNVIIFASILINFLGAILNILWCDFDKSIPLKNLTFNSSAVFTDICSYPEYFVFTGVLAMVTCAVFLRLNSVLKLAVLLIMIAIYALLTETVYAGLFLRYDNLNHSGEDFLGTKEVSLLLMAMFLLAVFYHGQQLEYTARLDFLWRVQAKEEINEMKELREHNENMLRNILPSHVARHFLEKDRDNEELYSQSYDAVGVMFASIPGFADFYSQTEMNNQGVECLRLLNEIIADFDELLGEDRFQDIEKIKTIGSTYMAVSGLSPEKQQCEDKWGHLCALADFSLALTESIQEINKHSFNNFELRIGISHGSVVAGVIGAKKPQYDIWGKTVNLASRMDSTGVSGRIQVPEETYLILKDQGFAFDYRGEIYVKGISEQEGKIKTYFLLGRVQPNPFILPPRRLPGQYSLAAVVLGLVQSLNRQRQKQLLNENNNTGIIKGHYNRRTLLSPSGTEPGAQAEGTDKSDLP
In short: (§1)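 HEK cells stably expressing AC1 or AC8; Ca2+/calmodulin-stimulated cAMP accumulation measured. Dose-response curves began at 30 µM. […] Values are the mean and SEM of three independent experiments.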

Adenylate cyclase type 1 [3] = biological target: T2, Adenylate cyclase type 1 (Homo sapiens, UniProt Q08828); experiment: Inhibition of human AC1 expressed in HEK293 cells assessed as decrease in A23187-stimulated cAMP accumulation at 30 uM preincubated for 30 mins followed by A23187 stimulation and measured after 1 hr by fluorescence assay relative to control; in short: as §1
Target sequence in this assay (Q08828 whole entry, looked up): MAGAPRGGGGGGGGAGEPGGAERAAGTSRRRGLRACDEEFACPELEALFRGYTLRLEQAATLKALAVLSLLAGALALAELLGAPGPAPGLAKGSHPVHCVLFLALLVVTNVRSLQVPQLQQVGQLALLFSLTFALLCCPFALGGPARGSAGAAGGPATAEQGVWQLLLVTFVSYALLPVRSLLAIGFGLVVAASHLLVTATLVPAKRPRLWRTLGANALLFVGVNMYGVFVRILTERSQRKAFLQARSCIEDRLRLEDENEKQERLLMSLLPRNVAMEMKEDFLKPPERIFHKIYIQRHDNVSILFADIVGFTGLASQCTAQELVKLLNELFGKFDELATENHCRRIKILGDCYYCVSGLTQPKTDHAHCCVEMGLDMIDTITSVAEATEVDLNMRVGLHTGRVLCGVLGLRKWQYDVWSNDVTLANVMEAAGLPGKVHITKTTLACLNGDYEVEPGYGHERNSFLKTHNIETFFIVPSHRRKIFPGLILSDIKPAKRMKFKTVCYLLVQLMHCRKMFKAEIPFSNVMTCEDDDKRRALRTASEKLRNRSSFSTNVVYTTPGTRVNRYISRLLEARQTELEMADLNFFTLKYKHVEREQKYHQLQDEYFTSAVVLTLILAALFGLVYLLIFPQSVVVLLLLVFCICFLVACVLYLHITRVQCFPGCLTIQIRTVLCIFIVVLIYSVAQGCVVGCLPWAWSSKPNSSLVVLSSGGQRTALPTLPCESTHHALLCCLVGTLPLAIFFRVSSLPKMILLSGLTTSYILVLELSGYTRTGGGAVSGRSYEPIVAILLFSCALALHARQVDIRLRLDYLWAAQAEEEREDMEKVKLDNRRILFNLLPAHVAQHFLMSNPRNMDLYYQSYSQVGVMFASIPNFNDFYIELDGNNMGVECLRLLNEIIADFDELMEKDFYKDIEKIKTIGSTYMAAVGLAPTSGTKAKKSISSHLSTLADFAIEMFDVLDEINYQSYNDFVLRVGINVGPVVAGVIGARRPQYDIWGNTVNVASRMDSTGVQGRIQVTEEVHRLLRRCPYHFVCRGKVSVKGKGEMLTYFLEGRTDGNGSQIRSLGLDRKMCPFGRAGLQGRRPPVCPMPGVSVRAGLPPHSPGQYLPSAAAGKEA

Adenylate cyclase type 1 [4] = biological target: T2, Adenylate cyclase type 1; experiment: Inhibition of human AC1 expressed in HEK293 cells assessed as decrease in A23187-stimulated cAMP accumulation preincubated for 30 mins followed by A23187 stimulation and measured after 1 hr by fluorescence assay; in short: as §1
Target sequence in this assay (Q08828 whole entry): as the sequence (Q08828 whole entry, looked up) above

Homo sapiens = species: Homo sapiens; experiment: Selectivity ratio of IC50 for human AC8 expressed in HEK293 cells to IC50 for human AC1 expressed in HEK293 cells
Adenylate cyclase type 8 [5] = biological target: T1, Adenylate cyclase type 8; experiment: Inhibition of human AC8 expressed in HEK293 cells assessed as decrease in A23187-stimulated cAMP accumulation preincubated for 30 mins followed by A23187 stimulation and measured after 1 hr by fluorescence assay; in short: as §1
[6] = biological target: Adenylate cyclase type 2 (Homo sapiens) (UniProt Q08462); experiment: Inhibition of human AC2 expressed in HEK293 cells assessed as PMA-stimulated cAMP accumulation at 30 uM preincubated for 30 mins followed by PMA stimulation and measured after 1 hr by fluorescence assay relative to control; parameters: scale not given: the % may be the effect or the level left
Adenylate cyclase type 2 (Homo sapiens), sequence (Q08462 whole entry): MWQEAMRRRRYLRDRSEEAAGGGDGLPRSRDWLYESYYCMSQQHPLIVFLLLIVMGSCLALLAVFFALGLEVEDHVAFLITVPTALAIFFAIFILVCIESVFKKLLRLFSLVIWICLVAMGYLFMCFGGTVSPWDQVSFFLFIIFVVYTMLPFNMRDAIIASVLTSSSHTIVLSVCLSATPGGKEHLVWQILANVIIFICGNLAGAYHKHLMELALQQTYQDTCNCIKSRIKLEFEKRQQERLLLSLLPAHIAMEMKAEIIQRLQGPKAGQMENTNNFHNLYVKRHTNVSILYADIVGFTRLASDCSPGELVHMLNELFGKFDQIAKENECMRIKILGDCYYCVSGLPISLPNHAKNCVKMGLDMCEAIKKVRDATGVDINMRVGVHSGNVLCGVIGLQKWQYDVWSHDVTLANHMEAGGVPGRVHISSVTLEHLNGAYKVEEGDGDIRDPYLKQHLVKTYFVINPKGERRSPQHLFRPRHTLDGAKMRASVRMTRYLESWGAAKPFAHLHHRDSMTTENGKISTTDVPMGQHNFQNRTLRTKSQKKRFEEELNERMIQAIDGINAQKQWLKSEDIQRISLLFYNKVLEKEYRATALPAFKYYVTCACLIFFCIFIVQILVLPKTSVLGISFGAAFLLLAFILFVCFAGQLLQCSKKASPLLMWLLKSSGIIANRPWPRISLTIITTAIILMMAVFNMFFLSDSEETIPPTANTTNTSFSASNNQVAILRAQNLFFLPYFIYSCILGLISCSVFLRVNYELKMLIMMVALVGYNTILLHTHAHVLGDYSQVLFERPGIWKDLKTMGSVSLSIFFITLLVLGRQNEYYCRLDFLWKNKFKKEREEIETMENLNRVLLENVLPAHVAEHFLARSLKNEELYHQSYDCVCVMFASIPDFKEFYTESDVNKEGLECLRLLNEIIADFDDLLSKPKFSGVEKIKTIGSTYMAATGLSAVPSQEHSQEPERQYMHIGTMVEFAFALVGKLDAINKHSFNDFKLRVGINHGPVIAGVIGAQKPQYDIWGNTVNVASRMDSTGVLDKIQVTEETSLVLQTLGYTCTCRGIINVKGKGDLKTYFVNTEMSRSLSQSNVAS
In short: (§2)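 Group 2 AC2 (PKC-stimulated) or group 3 AC (forskolin-stimulated) cells were exposed to a single 30 µM dose (n = 3). cAMP activity was normalized to DMSO controls set as 100%.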

[7] = biological target: Adenylate cyclase type 5 (Homo sapiens) (UniProt O95622); experiment: Inhibition of human AC5 expressed in HEK293 cells assessed as forskolin-stimulated cAMP accumulation at 30 uM preincubated for 30 mins followed by forskolin stimulation and measured after 1 hr by fluorescence assay relative to control; parameters: scale not given: the % may be the effect or the level left; in short: as §2
Adenylate cyclase type 5 (Homo sapiens), sequence (O95622 whole entry, looked up): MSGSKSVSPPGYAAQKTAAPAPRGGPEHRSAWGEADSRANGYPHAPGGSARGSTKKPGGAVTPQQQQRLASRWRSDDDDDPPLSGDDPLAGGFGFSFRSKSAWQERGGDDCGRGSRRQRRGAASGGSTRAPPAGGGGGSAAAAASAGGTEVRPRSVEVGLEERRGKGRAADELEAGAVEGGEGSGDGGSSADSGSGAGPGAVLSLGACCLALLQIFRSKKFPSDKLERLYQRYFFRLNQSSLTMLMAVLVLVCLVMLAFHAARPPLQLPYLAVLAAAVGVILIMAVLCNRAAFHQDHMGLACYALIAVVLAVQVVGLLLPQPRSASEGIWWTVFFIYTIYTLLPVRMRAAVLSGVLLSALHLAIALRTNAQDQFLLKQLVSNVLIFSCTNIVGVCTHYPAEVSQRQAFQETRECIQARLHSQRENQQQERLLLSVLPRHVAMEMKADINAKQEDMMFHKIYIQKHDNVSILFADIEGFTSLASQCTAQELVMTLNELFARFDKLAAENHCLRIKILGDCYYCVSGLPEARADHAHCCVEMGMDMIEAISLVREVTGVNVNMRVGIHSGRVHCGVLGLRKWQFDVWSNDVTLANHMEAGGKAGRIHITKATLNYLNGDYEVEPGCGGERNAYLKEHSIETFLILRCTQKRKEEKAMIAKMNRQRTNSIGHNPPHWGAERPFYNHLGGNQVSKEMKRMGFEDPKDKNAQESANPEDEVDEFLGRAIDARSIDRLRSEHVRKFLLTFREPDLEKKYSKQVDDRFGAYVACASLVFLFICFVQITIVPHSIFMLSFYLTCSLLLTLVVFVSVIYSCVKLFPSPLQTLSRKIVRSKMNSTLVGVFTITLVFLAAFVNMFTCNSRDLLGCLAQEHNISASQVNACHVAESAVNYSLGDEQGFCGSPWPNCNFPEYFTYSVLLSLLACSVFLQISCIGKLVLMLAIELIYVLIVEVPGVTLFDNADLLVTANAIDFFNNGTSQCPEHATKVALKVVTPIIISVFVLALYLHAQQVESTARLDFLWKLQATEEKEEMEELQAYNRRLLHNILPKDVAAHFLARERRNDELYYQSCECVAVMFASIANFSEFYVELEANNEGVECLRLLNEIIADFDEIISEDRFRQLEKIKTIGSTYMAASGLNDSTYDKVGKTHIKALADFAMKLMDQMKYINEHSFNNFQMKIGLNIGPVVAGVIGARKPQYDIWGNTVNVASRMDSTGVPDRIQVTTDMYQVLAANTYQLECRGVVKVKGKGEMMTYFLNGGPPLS

Row | Compound | viability at 1 h, 30 µM [1] [%] | inhibition (Adenylate cyclase type 8 [2]) [%] | Ratio IC50 (Homo sapiens) | further results
1 | CCc1ccc(C(=O)Nc2nnc(-c3ccc(F)cc3)o2)cc1 | 95 | 32 | – | –
2 | O=C(Nc1nnc(-c2ccc(F)cc2)o1)c1ccccc1F | 87 | 13 | – | inhibition (Adenylate cyclase type 1 [3]): 12%
3 | Cc1ccc(C(=O)Nc2nnc(C3CCCCC3)o2)cc1 | 111 | 1 | – | IC50 (Adenylate cyclase type 1 [4]): 16 µM
4 | O=C(Nc1nnc(C2CCCCC2)o1)c1cccc(-c2ccccc2)c1 | 115 | – | 1 | –
5 | COc1cc(C(=O)Nc2nnc(-c3ccc(F)cc3)o2)cc(C(F)(F)F)c1 | 108 | – | 5.8 | IC50 (Adenylate cyclase type 8 [5]): 29 µM
6 | O=C(Nc1nnc(-c2ccc(F)cc2)o1)c1ccc(F)cc1 | 100 | 14 | – | –
7 | COc1cc(C(=O)Nc2nnc(C3CCCCC3)o2)cc(C(F)(F)F)c1 | 113 | – | 1.9 | –
8 | O=C(Nc1nnc(-c2ccc3c(c2)CCCC3)o1)c1ccccc1 | 84 to 124 | – | 1.1 to 5.6 | –
9 | Cc1ccc(C(=O)Nc2nnc(-c3ccc(F)cc3)o2)cc1 | 104 | 31 | > 3.6 | Activity [6]: 341%; Activity [7]: 170%
10 | COc1ccc(C(=O)Nc2nnc(C3CCCCC3)o2)cc1 | 82 | 6 | – | –
11 | O=C(Nc1nnc(-c2ccc(F)cc2)o1)c1cccc(F)c1 | 104 | 35 | – | IC50 (Adenylate cyclase type 1 [4]): 11 µM
12 | COc1ccc(C(=O)Nc2nnc(-c3ccc(F)cc3)o2)cc1 | 82 | 20 | – | IC50 (Adenylate cyclase type 1 [4]): 13 µM
13 | O=C(Nc1nnc(-c2ccc(F)cc2)o1)c1ccc(Cl)cc1 | 84 | 11 | – | –
14 | COc1ccc(C(=O)Nc2nnc(-c3cccs3)o2)cc1 | 97 | 10 | – | –
15 | O=C(Nc1nnc(-c2ccc(F)cc2)o1)c1ccc(S(=O)(=O)N2CCCCC2)cc1 | 119 | 38 | – | IC50 (Adenylate cyclase type 1 [4]): 16 µM
16 | O=C(Nc1nnc(C2CCCCC2)o1)c1ccc(F)cc1 | 95 | 7 | – | IC50 (Adenylate cyclase type 1 [4]): 13 µM
17 | O=C(Nc1nnc(-c2ccc3c(c2)OCCO3)o1)c1cccc(C(F)(F)F)c1 | 116 | – | 6.3 | –
18 | Cc1ccc(C(=O)Nc2nnc(-c3ccc4c(c3)CCCC4)o2)cc1 | 107 to 123 | – | 0.79 to 7.4 | Activity [6]: 275%; Activity [7]: 139%
19 | Cc1ccc(C(=O)Nc2nnc(-c3ccc4c(c3)OCCO4)o2)cc1 | 98 | 25 | – | Activity [6]: 218%; IC50 (Adenylate cyclase type 1 [4]): 12 µM; Activity [7]: 194%
20 | Cc1ccc(C(=O)Nc2nnc(-c3ccc4c(c3)CCCC4)o2)cc1C(F)(F)F | 115 | – | 0.5 | –
21 | Cc1ccc(C(=O)Nc2nnc(-c3ccc4c(c3)OCCO4)o2)cc1C | 113 | – | 2.6 | –

Row | Compound | viability at 1 h, 30 µM [1] [%] | inhibition (Adenylate cyclase type 8 [2]) [%] | Ratio IC50 (Homo sapiens) | further results
22 | CC(C)Oc1ccc(C(=O)Nc2nnc(-c3ccc4c(c3)OCCO4)o2)cc1 | 160 | 39 | – | –
23 | CCOc1cccc2cc(-c3nnc(NC(=O)c4ccccc4SC)o3)oc12 | 127 | – | 1 | IC50 (Adenylate cyclase type 1 [4]): 11 µM; IC50 (Adenylate cyclase type 8 [5]): 11 µM
24 | COc1cccc(C(=O)Nc2nnc(-c3ccc(F)cc3)o2)c1 | 99 | 23 | – | –
25 | CSc1cccc(C(=O)Nc2nnc(-c3ccc4c(c3)CCCC4)o2)c1 | 118 to 137 | – | 5.5 to 10 | –
26 | CCc1ccc(C(=O)Nc2nnc(-c3ccc4c(c3)CCCC4)o2)cc1 | 114 | – | 1.7 | –
27 | Cc1ccc(C(=O)Nc2nnc(-c3ccc(F)cc3)o2)cc1C(F)(F)F | 133 | – | 1.9 | –
28 | COc1cccc(C(=O)Nc2nnc(-c3ccc4c(c3)CCCC4)o2)c1 | 111 to 124 | – | 0.83 to 8.1 | –
29 | CC(C)Oc1ccc(C(=O)Nc2nnc(-c3ccc4c(c3)CCCC4)o2)cc1 | 124 to 129 | – | 0.73 to 1.2 | –
30 | O=C(Nc1nnc(-c2ccc(F)cc2)o1)c1ccccc1 | 87 | 8 | – | –
31 | CSc1cccc(C(=O)Nc2nnc(-c3ccc4c(c3)OCCO4)o2)c1 | 109 | 37 | – | IC50 (Adenylate cyclase type 1 [4]): 9.5 µM
32 | O=C(Nc1nnc(-c2ccc3c(c2)CCCC3)o1)c1ccc(Br)cc1 | 113 to 115 | – | 2.23 to 4.5 | Activity [6]: 160%; Activity [7]: 215%
33 | COc1cccc(C(=O)Nc2nnc(-c3ccc4c(c3)OCCO4)o2)c1 | 103 | 18 | – | –
34 | CC(C)Oc1ccc(C(=O)Nc2nnc(-c3cccs3)o2)cc1 | 73 to 81 | 24 to 35 | – | –
35 | CSc1cccc(C(=O)Nc2nnc(-c3cccs3)o2)c1 | 110 | 34 | – | –
36 | O=C(Nc1nnc(-c2cccs2)o1)c1ccccc1 | 97 | 18 | – | IC50 (Adenylate cyclase type 1 [4]): 28 µM
37 | O=C(Nc1nnc(-c2ccc3c(c2)OCCO3)o1)c1ccccc1 | 87 | 24 | > 1 | –
38 | O=C(Nc1nnc(-c2ccc(F)cc2)o1)c1ccc(-c2ccccc2)cc1 | 114 | – | 2.7 | –
39 | O=C(Nc1nnc(-c2ccc3c(c2)OCCO3)o1)c1ccc(Br)cc1 | 121 | – | 6.8 | Activity [6]: 198%; Activity [7]: 159%
40 | Cc1cc(C(=O)Nc2nnc(-c3ccc4c(c3)CCCC4)o2)cc(C(F)(F)F)c1 | 116 | – | 0.26 | –
41 | O=C(Nc1nnc(C2CCCCC2)o1)c1cccc(C(F)(F)F)c1 | 102 | – | > 3.6 | –
42 | O=C(Nc1nnc(-c2ccc3c(c2)CCCC3)o1)c1ccc(Cl)cc1 | 97 | – | 2.4 | IC50 (Adenylate cyclase type 1 [4]): 1.5 µM; IC50 (Adenylate cyclase type 8 [5]): 3.6 µM

Row | Compound | viability at 1 h, 30 µM [1] [%] | inhibition (Adenylate cyclase type 8 [2]) [%] | Ratio IC50 (Homo sapiens) | further results
43 | Cc1ccc(C(=O)Nc2nnc(C3CCCCC3)o2)cc1C | 112 | – | 5.4 | –
44 | Cc1ccc(C(=O)Nc2nnc(C3CCCCC3)o2)cc1C(F)(F)F | 139 | – | 1.9 | –
45 | O=C(Nc1nnc(-c2ccc3c(c2)CCCC3)o1)c1cccc(F)c1 | 94 | – | 4.2 | –
46 | CC(C)Oc1ccc(C(=O)Nc2nnc(C3CCCCC3)o2)cc1 | 99 | 35 | – | –
47 | CC(C)Oc1ccc(C(=O)Nc2nnc(-c3ccccc3)o2)cc1 | 101 | 43 | > 5.5 | IC50 (Adenylate cyclase type 1 [4]): 5.4 µM
48 | CC(C)Oc1ccc(C(=O)Nc2nnc(-c3ccco3)o2)cc1 | 58 | 21 | – | inhibition (Adenylate cyclase type 1 [3]): 39%
49 | COc1ccc(-c2nnc(NC(=O)c3cc(-c4cccs4)nc4ccccc34)o2)cc1 | 118 | – | 1.2 | IC50 (Adenylate cyclase type 1 [4]): 4.6 µM; IC50 (Adenylate cyclase type 8 [5]): 5.6 µM
50 | O=C(Nc1nnc(-c2ccc(F)cc2)o1)c1ccc(Br)cc1 | 103 | 33 | – | –
51 | O=C(Nc1nnc(-c2cccs2)o1)c1ccc(Br)cc1 | 110 | 41 | – | –
52 | O=C(Nc1nnc(C2CCCCC2)o1)c1cccc(F)c1 | 87 | 11 | – | IC50 (Adenylate cyclase type 1 [4]): 11 µM
53 | O=C(Nc1nnc(C2CCCCC2)o1)c1ccc(Br)cc1 | 108 | – | 2.9 | –
54 | O=C(Nc1nnc(C2CCCCC2)o1)c1ccc(Cl)cc1 | 89 | 10 | – | IC50 (Adenylate cyclase type 1 [4]): 14 µM
55 | COc1ccc(C(=O)Nc2nnc(-c3ccc4c(c3)CCCC4)o2)cc1 | 118 to 121 | 34 | > 4.7 | –
56 | CSc1cccc(C(=O)Nc2nnc(C3CCCCC3)o2)c1 | 117 to 137 | 31 to 43 | > 4.5 | –
57 | CCc1ccc(C(=O)Nc2nnc(C3CCCCC3)o2)cc1 | 119 | 44 | – | –
58 | Cc1cc(C(=O)Nc2nnc(C3CCCCC3)o2)cc(C(F)(F)F)c1 | 125 | – | 2.9 | –
59 | COc1cc(C(=O)Nc2nnc(-c3ccc4c(c3)CCCC4)o2)cc(C(F)(F)F)c1 | 121 | – | 1.1 | –
60 | O=C(Nc1nnc(-c2ccc3c(c2)CCCC3)o1)c1ccc(F)cc1 | 110 | – | 3.7 | –
61 | Cc1ccc(C(=O)Nc2nnc(-c3ccc(F)cc3)o2)cc1C | 95 | 42 | – | –
62 | O=C(Nc1nnc(C2CCCCC2)o1)c1ccccc1 | 87 | 2 | – | IC50 (Adenylate cyclase type 1 [4]): 25 µM
63 | O=C(Nc1nnc(-c2ccc(F)cc2)o1)c1cccc(C(F)(F)F)c1 | 108 | – | 5.8 | –

Source: ChEMBL document CHEMBL4382248, “Optimization of a 1,3,4-oxadiazole series for inhibition of Ca2+/calmodulin-stimulated activity of adenylyl cyclases 1 and 8 for the treatment of chronic pain” (Eur J Med Chem, 2019)
